Measured values from ChEMBL document CHEMBL1944546, “Structure-activity relationships of novel alkylides: 3-O-arylalkyl clarithromycin derivatives with improved antibacterial activities” (2012).
Values after ≈ are worked out from the molar mass of the structure shown.

Key:
[1] = test system: Staphylococcus epidermidis; assay: Antibacterial activity against methicillin-susceptible, inducible MLS-resistant Staphylococcus epidermidis E1 by broth microdilution method; assay type: functional
How it was run: (§1)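 MIC by broth microdilution following CLSI (2010) recommendations, using clinical isolates identified by 16S rDNA sequencing and labelled by genotype and phenotype. S. aureus ATCC 29213 and S. pneumoniae ATCC 49619 were run as control strains, and azithromycin, clarithromycin and 3-OH-clarithromycin were tested as reference agents.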

[2] = test system: Staphylococcus epidermidis; assay: Antibacterial activity against methicillin-resistant, constitutive MLS-resistant Staphylococcus epidermidis E2 by broth microdilution method; assay type: functional; how it was run: as §1
Streptococcus pneumoniae [3] = assay: Antibacterial activity against penicillin-, constitutive MLS-resistant Streptococcus pneumoniae PU 11 by broth microdilution method; assay type: functional; how it was run: as §1
[4] = test system: Staphylococcus haemolyticus; assay: Antibacterial activity against methicillin-resistant, coagulase-negative, constitutive MLS-resistant Staphylococcus haemolyticus PU 19 by broth microdilution method; assay type: functional; how it was run: as §1
Staphylococcus aureus [5] = assay: Antibacterial activity against methicillin-, constitutive MLS-resistant […] by broth microdilution method; assay type: functional; how it was run: as §1
Streptococcus pyogenes [6] = assay: Antibacterial activity against constitutive MLS-resistant Streptococcus pyogenes A 2 by broth microdilution method; assay type: functional; how it was run: as §1
Staphylococcus aureus [7] = assay: Antibacterial activity against methicillin-, inducible MLS-resistant Staphylococcus aureus PU 32 by broth microdilution method
[8] = test system: Streptococcus dysgalactiae; assay: Antibacterial activity against efflux, erythromycin-resistant Streptococcus dysgalactiae A 1 by broth microdilution method; assay type: functional; how it was run: as §1
Staphylococcus hominis [9] = assay: Antibacterial activity against methicillin-resistant, coagulase-negative, inducible MLS-resistant Staphylococcus hominis E3 by broth microdilution method; assay type: functional; how it was run: as §1
Streptococcus pyogenes [10] = assay: Antibacterial activity against erythromycin-susceptible Streptococcus pyogenes A 3 by broth microdilution method; assay type: functional
How it was run: (§2)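 MIC read by broth microdilution following CLSI (2010) guidance. The clinical isolates were identified by 16S rDNA sequencing and labelled by genotype and phenotype. S. aureus ATCC 29213 and S. pneumoniae ATCC 49619 were the control strains. Azithromycin, clarithromycin and 3-OH-clarithromycin were run as reference compounds.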

Staphylococcus aureus [11] = assay: Antibacterial activity against erythromycin-susceptible Staphylococcus aureus ATCC 29213 by broth microdilution method; assay type: functional; how it was run: as §2
Streptococcus pneumoniae [12] = assay: Antibacterial activity against erythromycin-susceptible Streptococcus pneumoniae ATCC 49619 by broth microdilution method; assay type: functional; how it was run: as §2
Streptococcus pneumoniae [13] = assay: Antibacterial activity against penicillin-susceptible, constitutive MLS-resistant Streptococcus pneumoniae PU 27 by broth microdilution method; assay type: functional; how it was run: as §1
[14] = test system: Staphylococcus epidermidis; assay: Ratio of MIC for clarithromycin to compound for methicillin-susceptible, inducible MLS-resistant Staphylococcus epidermidis E1 by broth microdilution method; assay type: functional
Staphylococcus aureus [15] = assay: Antibacterial activity against methicillin-susceptible, inducible MLS-resistant Staphylococcus aureus PU 64 by broth microdilution method; assay type: functional; how it was run: as §1
[16] = test system: Staphylococcus epidermidis; assay: Ratio of MIC for azithromycin to compound for methicillin-susceptible, inducible MLS-resistant Staphylococcus epidermidis E1 by broth microdilution method; assay type: functional
Streptococcus pneumoniae [17] = assay: Antibacterial activity against efflux,penicillin-susceptible Streptococcus pneumoniae PU 09 by broth microdilution method; assay type: functional; how it was run: as §2
Streptococcus pneumoniae [18] = assay: Ratio of MIC for clarithromycin to compound for efflux,penicillin-susceptible Streptococcus pneumoniae PU 09 by broth microdilution method; assay type: functional
How it was run: (§3)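 MICs of the test compounds and of the reference macrolides (azithromycin, clarithromycin) were determined side by side by broth microdilution following CLSI (2010). The clinical isolates were identified by 16S rDNA sequencing and labelled by genotype and phenotype. S. aureus ATCC 29213 and S. pneumoniae ATCC 49619 served as control strains.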

Staphylococcus hominis [19] = assay: Ratio of MIC for clarithromycin to compound for methicillin-resistant, coagulase-negative, inducible MLS-resistant Staphylococcus hominis E3 by broth microdilution method; assay type: functional; how it was run: as §3
Staphylococcus hominis [20] = assay: Ratio of MIC for azithromycin to compound for methicillin-resistant, coagulase-negative, inducible MLS-resistant Staphylococcus hominis E3 by broth microdilution method; assay type: functional; how it was run: as §3
Streptococcus pneumoniae [21] = assay: Ratio of MIC for azithromycin to compound for efflux,penicillin-susceptible Streptococcus pneumoniae PU 09 by broth microdilution method; assay type: functional; how it was run: as §3
[22] = test system: Streptococcus dysgalactiae; assay: Ratio of MIC for clarithromycin to compound for efflux, erythromycin-resistant Streptococcus dysgalactiae A 1 by broth microdilution method; assay type: functional; how it was run: as §3
[23] = test system: Streptococcus dysgalactiae; assay: Ratio of MIC for azithromycin to compound for efflux, erythromycin-resistant Streptococcus dysgalactiae A 1 by broth microdilution method; assay type: functional; how it was run: as §3
Staphylococcus aureus [24] = assay: Antibacterial activity against methicillin-, inducible MLS-resistant […] by broth microdilution method; assay type: functional; how it was run: as §1

| Structure (SMILES) | MIC [1] | MIC [2] | MIC (Streptococcus pneumoniae [3]) | MIC [4] | MIC (Staphylococcus aureus [5]) | MIC (Streptococcus pyogenes [6]) | MIC (Staphylococcus aureus [7]) | MIC [8] | MIC (Staphylococcus hominis [9]) | MIC (Streptococcus pyogenes [10]) | MIC (Staphylococcus aureus [11]) | MIC (Streptococcus pneumoniae [12]) | MIC (Streptococcus pneumoniae [13]) | Ratio [14] | MIC (Staphylococcus aureus [15]) | Ratio [16] | MIC (Streptococcus pneumoniae [17]) | also measured |
| --- | --- | --- | --- | --- | --- | --- | --- | --- | --- | --- | --- | --- | --- | --- | --- | --- | --- | --- |
| CC[C@H]1OC(=O)[C@H](C)[C@@H](O/C=C\Cc2cncnc2)[C@H](C)[C@@H](O[C@@H]2O[C@H](C)C[C@H](N(C)C)[C@H]2O)[C@](C)(OC)C[C@@H](C)C(=O)[C@H](C)[C@@H](O)[C@]1(C)O | 4 µg/mL (≈ 5.65 µM) | > 256 µg/mL | > 256 µg/mL | > 256 µg/mL | > 256 µg/mL | > 256 µg/mL | 4 µg/mL (≈ 5.65 µM) | 4 µg/mL (≈ 5.65 µM) | 8 µg/mL (≈ 11.3 µM) | 4 µg/mL (≈ 5.65 µM) | 8 µg/mL (≈ 11.3 µM) | 1 µg/mL (≈ 1.41 µM) | 32 µg/mL (≈ 45.2 µM) | >16 | 8 µg/mL (≈ 11.3 µM) | >16 | 1 µg/mL (≈ 1.41 µM) |  |
| CC[C@H]1OC(=O)[C@H](C)[C@@H](O/C=C\Cc2cncnc2)[C@H](C)[C@@H](O[C@@H]2O[C@H](C)C[C@H](N(C)C)[C@H]2O)[C@](C)(OC)C[C@@H](C)/C(=N\O)[C@H](C)[C@H]2OC(=O)O[C@@]21C | 0.25 µg/mL (≈ 0.334 µM) | > 256 µg/mL | > 256 µg/mL | > 256 µg/mL | > 256 µg/mL | > 256 µg/mL |  | 0.125 µg/mL (≈ 0.167 µM) | 0.25 µg/mL (≈ 0.334 µM) | 0.016 µg/mL (≈ 0.0214 µM) | 0.5 µg/mL (≈ 0.668 µM) | 0.032 µg/mL (≈ 0.0427 µM) | 1 µg/mL (≈ 1.34 µM) | 1024 | 0.25 µg/mL (≈ 0.334 µM) | 1024 | 0.125 µg/mL (≈ 0.167 µM) | Ratio (Streptococcus pneumoniae [18]): 32; Ratio (Staphylococcus hominis [19]): 1024; Ratio (Staphylococcus hominis [20]): 1024; Ratio (Streptococcus pneumoniae [21]): 32; Ratio [22]: 32; Ratio [23]: 32; MIC (Staphylococcus aureus [24]): 0.25 µg/mL (≈ 0.334 µM) |
| CC[C@H]1OC(=O)[C@H](C)[C@@H](OC/C=C/c2cncnc2)[C@H](C)[C@@H](O[C@@H]2O[C@H](C)C[C@H](N(C)C)[C@H]2O)[C@](C)(OC)C[C@@H](C)/C(=N\O)[C@H](C)[C@H]2OC(=O)O[C@@]21C | > 256 µg/mL | > 256 µg/mL | > 256 µg/mL | > 256 µg/mL | > 256 µg/mL | > 256 µg/mL | 8 µg/mL (≈ 10.7 µM) | 1 µg/mL (≈ 1.34 µM) | > 256 µg/mL | 0.125 µg/mL (≈ 0.167 µM) | 8 µg/mL (≈ 10.7 µM) | 0.5 µg/mL (≈ 0.668 µM) | 32 µg/mL (≈ 42.7 µM) |  | 4 µg/mL (≈ 5.34 µM) |  | 4 µg/mL (≈ 5.34 µM) |  |
| CC[C@H]1OC(=O)[C@H](C)[C@@H](OC/C=C/c2cncnc2)[C@H](C)[C@@H](O[C@@H]2O[C@H](C)C[C@H](N(C)C)[C@H]2O)[C@](C)(OC)C[C@@H](C)/C(=N\OCc2c(C)cc(C)cc2C)[C@H](C)[C@H]2OC(=O)O[C@@]21C | > 256 µg/mL | > 256 µg/mL | 64 µg/mL (≈ 72.6 µM) | > 256 µg/mL | > 256 µg/mL | 32 µg/mL (≈ 36.3 µM) | > 256 µg/mL | 32 µg/mL (≈ 36.3 µM) | > 256 µg/mL | 32 µg/mL (≈ 36.3 µM) | > 256 µg/mL | 16 µg/mL (≈ 18.2 µM) | 64 µg/mL (≈ 72.6 µM) |  | > 256 µg/mL |  | 32 µg/mL (≈ 36.3 µM) |  |
| CC[C@H]1OC(=O)[C@H](C)[C@@H](OCC#Cc2cncnc2)[C@H](C)[C@@H](O[C@@H]2O[C@H](C)C[C@H](N(C)C)[C@H]2O)[C@](C)(OC)C[C@@H](C)/C(=N\O)[C@H](C)[C@@H](O)[C@]1(C)O | > 256 µg/mL | > 256 µg/mL | > 256 µg/mL | > 256 µg/mL | > 256 µg/mL | > 256 µg/mL | > 256 µg/mL | > 256 µg/mL | > 256 µg/mL | > 256 µg/mL | > 256 µg/mL | > 256 µg/mL | > 256 µg/mL |  | > 256 µg/mL |  | > 256 µg/mL |  |
| CC[C@H]1OC(=O)[C@H](C)[C@@H](OCCCc2cncnc2)[C@H](C)[C@@H](O[C@@H]2O[C@H](C)C[C@H](N(C)C)[C@H]2O)[C@](C)(OC)C[C@@H](C)/C(=N\O)[C@H](C)[C@@H](O)[C@]1(C)O | 16 µg/mL (≈ 22.1 µM) | > 256 µg/mL | > 256 µg/mL | > 256 µg/mL | > 256 µg/mL | > 256 µg/mL | 8 µg/mL (≈ 11 µM) | 2 µg/mL (≈ 2.76 µM) | > 256 µg/mL | 0.5 µg/mL (≈ 0.69 µM) | 8 µg/mL (≈ 11 µM) | 1 µg/mL (≈ 1.38 µM) | 64 µg/mL (≈ 88.3 µM) | >16 | 8 µg/mL (≈ 11 µM) | >16 | 2 µg/mL (≈ 2.76 µM) |  |
| CC[C@H]1OC(=O)[C@H](C)[C@@H](O[C@H]2C[C@@](C)(OC)[C@@H](O)[C@H](C)O2)[C@H](C)[C@@H](O[C@@H]2O[C@H](C)C[C@H](N(C)C)[C@H]2O)[C@](C)(O)C[C@@H](C)CN(C)[C@H](C)[C@@H](O)[C@]1(C)O [AZITHROMYCIN] | > 256 µg/mL | > 256 µg/mL | > 256 µg/mL | > 256 µg/mL | > 256 µg/mL | > 256 µg/mL | 8 µg/mL (≈ 10.7 µM) | 32 µg/mL (≈ 42.7 µM) | > 256 µg/mL | 0.125 µg/mL (≈ 0.167 µM) | 1 µg/mL (≈ 1.34 µM) | 0.25 µg/mL (≈ 0.334 µM) | 64 µg/mL (≈ 85.4 µM) |  | 8 µg/mL (≈ 10.7 µM) |  | 8 µg/mL (≈ 10.7 µM) |  |
| CC[C@H]1OC(=O)[C@H](C)[C@@H](O[C@H]2C[C@@](C)(OC)[C@@H](O)[C@H](C)O2)[C@H](C)[C@@H](O[C@@H]2O[C@H](C)C[C@H](N(C)C)[C@H]2O)[C@](C)(OC)C[C@@H](C)C(=O)[C@H](C)[C@@H](O)[C@]1(C)O [CLARITHROMYCIN] | > 256 µg/mL | > 256 µg/mL | > 256 µg/mL | > 256 µg/mL | > 256 µg/mL | > 256 µg/mL | 1 µg/mL (≈ 1.34 µM) | 8 µg/mL (≈ 10.7 µM) | > 256 µg/mL | 0.032 µg/mL (≈ 0.0428 µM) | 0.25 µg/mL (≈ 0.334 µM) | 0.032 µg/mL (≈ 0.0428 µM) | 1 µg/mL (≈ 1.34 µM) |  | 2 µg/mL (≈ 2.67 µM) |  | 4 µg/mL (≈ 5.35 µM) |  |
